Test results taken from ChEMBL document CHEMBL5724801, “EUbOPEN Chemogenomics Library - Multiplex” (2024).
“And” between values parts separate entries of the source, which are not always exact repeats. Equal entries are not always repeated.

test system: U2OS; assay: Multiplex assay against U2OS; assay type: toxicity, cell-based; conditions: human, 12 h, 1 µM, compound concentration 1 uM
Procedure, shortened: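 Cells stained live at seeding with Hoechst33342, BioTracker Green Microtubule Cytoskeleton Dye, MitoTracker Red and Annexin V Alexa Fluor 680 were imaged on a CQ1 microscope at 37°C and 5% CO2 after compound addition. Their classification by CellPathfinder machine-learning gating ran from Hoechst high-intensity objects versus normal cells, to healthy, pyknosed or fragmented nuclei among normal cells, to mitotic or apoptotic among pyknosed cells. Tubulin, mitochondrial-mass and membrane-permeability phenotypes are per cents of healthy-nucleus cells.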

| SMILES | Population Apoptotic (%) | Population Fragmented Nuclei (%) | Population Healthy Nuclei (%) | Population Hoechst High Intensity Objects (%) | Population Membrane Permeable-Phenotype (%) | Population Mitochondria Different-Phenotype (%) | Population Mitotic Cells (%) | Population Normal (%) | Population Pyknosed Nuclei (%) | Population Tubulin-Different-Phenotype (%) |
| --- | --- | --- | --- | --- | --- | --- | --- | --- | --- | --- |
| COC[C@@H](c1ccc(C(F)(F)F)cc1)N1CCN(C2(C)CCN(C(=O)c3c(C)ncnc3C)CC2)C[C@@H]1C.O=C(O)/C=C\C(=O)O [VICRIVIROC MALEATE] | 82% and 81% | 34% and 21% | 54% and 67% | 4% and 2% | 8% and 11% | 4% and 14% | 17% and 18% | 95% and 97% | 11% and 10% | 3% and 7% |
| O=C(NCCNCC(O)COc1ccc(O)cc1)N1CCOCC1.O=C(NCCNCC(O)COc1ccc(O)cc1)N1CCOCC1.O=C(O)/C=C/C(=O)O (stereo not given) [XAMOTEROL FUMARATE] | 71% and 83% | 27% and 19% | 66% and 68% | 2% and 3% | 6% and 13% | 1% | 28% and 16% | 97% and 96% | 5% and 11% | 2% and 5% |

same assay, conditions: human, 12 h, 1 µM, compound concentration 1 uM

| SMILES | Total Cell Count |
| --- | --- |
| COC[C@@H](c1ccc(C(F)(F)F)cc1)N1CCN(C2(C)CCN(C(=O)c3c(C)ncnc3C)CC2)C[C@@H]1C.O=C(O)/C=C\C(=O)O [VICRIVIROC MALEATE] | 261 and 105 |
| O=C(NCCNCC(O)COc1ccc(O)cc1)N1CCOCC1.O=C(NCCNCC(O)COc1ccc(O)cc1)N1CCOCC1.O=C(O)/C=C/C(=O)O (stereo not given) [XAMOTEROL FUMARATE] | 265 and 110 |

same assay, conditions: human, 12 h, 10 µM, compound concentration 10 uM

| SMILES | Population Apoptotic (%) | Population Fragmented Nuclei (%) | Population Healthy Nuclei (%) | Population Hoechst High Intensity Objects (%) | Population Membrane Permeable-Phenotype (%) | Population Mitochondria Different-Phenotype (%) | Population Normal (%) | Population Pyknosed Nuclei (%) | Population Tubulin-Different-Phenotype (%) | Total Cell Count |
| --- | --- | --- | --- | --- | --- | --- | --- | --- | --- | --- |
| COC[C@@H](c1ccc(C(F)(F)F)cc1)N1CCN(C2(C)CCN(C(=O)c3c(C)ncnc3C)CC2)C[C@@H]1C.O=C(O)/C=C\C(=O)O [VICRIVIROC MALEATE] | 86% and 33% | 26% and 28% | 65% | 1% and 2% | 13% and 5% | 3% and 6% | 98% and 97% | 8% and 6% | 3% and 6% | 270 and 91 |
| O=C(NCCNCC(O)COc1ccc(O)cc1)N1CCOCC1.O=C(NCCNCC(O)COc1ccc(O)cc1)N1CCOCC1.O=C(O)/C=C/C(=O)O (stereo not given) [XAMOTEROL FUMARATE] | 92% and 100% | 28% and 15% | 60% and 73% | 0% and 4% | 6% and 4% | 2% and 3% | 99% and 95% | 11% | 4% and 7% | 239 and 118 |

same assay, conditions: human, 12 h, 10 µM, compound concentration 10 uM

| SMILES | Population Mitotic Cells (%) |
| --- | --- |
| O=C(NCCNCC(O)COc1ccc(O)cc1)N1CCOCC1.O=C(NCCNCC(O)COc1ccc(O)cc1)N1CCOCC1.O=C(O)/C=C/C(=O)O (stereo not given) [XAMOTEROL FUMARATE] | 7% and 0% |

same assay, conditions: human, 24 h, 1 µM, compound concentration 1 uM

| SMILES | Population Apoptotic (%) | Population Fragmented Nuclei (%) | Population Healthy Nuclei (%) | Population Hoechst High Intensity Objects (%) | Population Membrane Permeable-Phenotype (%) | Population Normal (%) | Population Pyknosed Nuclei (%) | Population Tubulin-Different-Phenotype (%) | Total Cell Count | Population Mitochondria Different-Phenotype (%) |
| --- | --- | --- | --- | --- | --- | --- | --- | --- | --- | --- |
| COC[C@@H](c1ccc(C(F)(F)F)cc1)N1CCN(C2(C)CCN(C(=O)c3c(C)ncnc3C)CC2)C[C@@H]1C.O=C(O)/C=C\C(=O)O [VICRIVIROC MALEATE] | 77% and 93% | 25% and 20% | 67% and 64% | 3% and 4% | 5% and 10% | 96% and 95% | 7% and 15% | 2% and 10% | 301 and 111 | – |
| O=C(NCCNCC(O)COc1ccc(O)cc1)N1CCOCC1.O=C(NCCNCC(O)COc1ccc(O)cc1)N1CCOCC1.O=C(O)/C=C/C(=O)O (stereo not given) [XAMOTEROL FUMARATE] | 85% and 80% | 24% and 18% | 68% and 69% | 0% and 1% | 5% and 10% | 99% and 98% | 6% and 11% | 1% and 5% | 312 and 129 | 0% and 4% |

same assay, conditions: human, 24 h, 1 µM, compound concentration 1 uM

| SMILES | Population Mitotic Cells (%) |
| --- | --- |
| O=C(NCCNCC(O)COc1ccc(O)cc1)N1CCOCC1.O=C(NCCNCC(O)COc1ccc(O)cc1)N1CCOCC1.O=C(O)/C=C/C(=O)O (stereo not given) [XAMOTEROL FUMARATE] | 15% and 20% |

same assay, conditions: human, 24 h, 10 µM, compound concentration 10 uM

| SMILES | Population Apoptotic (%) | Population Fragmented Nuclei (%) | Population Healthy Nuclei (%) | Population Hoechst High Intensity Objects (%) | Population Membrane Permeable-Phenotype (%) | Population Mitochondria Different-Phenotype (%) | Population Mitotic Cells (%) | Population Normal (%) | Population Pyknosed Nuclei (%) | Population Tubulin-Different-Phenotype (%) |
| --- | --- | --- | --- | --- | --- | --- | --- | --- | --- | --- |
| COC[C@@H](c1ccc(C(F)(F)F)cc1)N1CCN(C2(C)CCN(C(=O)c3c(C)ncnc3C)CC2)C[C@@H]1C.O=C(O)/C=C\C(=O)O [VICRIVIROC MALEATE] | 80% and 83% | 25% | 68% | 1% | 3% and 4% | 3% and 2% | 19% and 16% | 98% | 6% | 2% and 7% |
| O=C(NCCNCC(O)COc1ccc(O)cc1)N1CCOCC1.O=C(NCCNCC(O)COc1ccc(O)cc1)N1CCOCC1.O=C(O)/C=C/C(=O)O (stereo not given) [XAMOTEROL FUMARATE] | 89% and 78% | 22% and 16% | 66% and 70% | 1% | 6% | 2% | 10% and 21% | 98% | 10% and 12% | 2% and 6% |

same assay, conditions: human, 24 h, 10 µM, compound concentration 10 uM

| SMILES | Total Cell Count |
| --- | --- |
| O=C(NCCNCC(O)COc1ccc(O)cc1)N1CCOCC1.O=C(NCCNCC(O)COc1ccc(O)cc1)N1CCOCC1.O=C(O)/C=C/C(=O)O (stereo not given) [XAMOTEROL FUMARATE] | 270 and 152 |

same assay, conditions: human, 48 h, 1 µM, compound concentration 1 uM

| SMILES | Population Apoptotic (%) | Population Fragmented Nuclei (%) | Population Healthy Nuclei (%) | Population Hoechst High Intensity Objects (%) | Population Membrane Permeable-Phenotype (%) | Population Mitochondria Different-Phenotype (%) | Population Normal (%) | Population Pyknosed Nuclei (%) | Population Tubulin-Different-Phenotype (%) | Total Cell Count |
| --- | --- | --- | --- | --- | --- | --- | --- | --- | --- | --- |
| COC[C@@H](c1ccc(C(F)(F)F)cc1)N1CCN(C2(C)CCN(C(=O)c3c(C)ncnc3C)CC2)C[C@@H]1C.O=C(O)/C=C\C(=O)O [VICRIVIROC MALEATE] | 78% and 93% | 20% and 25% | 68% and 62% | 3% and 1% | 3% and 13% | 2% and 11% | 96% and 98% | 10% and 11% | 1% and 10% | 416 and 142 |
| O=C(NCCNCC(O)COc1ccc(O)cc1)N1CCOCC1.O=C(NCCNCC(O)COc1ccc(O)cc1)N1CCOCC1.O=C(O)/C=C/C(=O)O (stereo not given) [XAMOTEROL FUMARATE] | 90% and 91% | 18% and 23% | 75% and 62% | 1% and 2% | 4% and 6% | 2% and 3% | 98% and 97% | 6% and 13% | 2% and 4% | 472 and 171 |

same assay, conditions: human, 48 h, 1 µM, compound concentration 1 uM

| SMILES | Population Mitotic Cells (%) |
| --- | --- |
| O=C(NCCNCC(O)COc1ccc(O)cc1)N1CCOCC1.O=C(NCCNCC(O)COc1ccc(O)cc1)N1CCOCC1.O=C(O)/C=C/C(=O)O (stereo not given) [XAMOTEROL FUMARATE] | 9% and 8% |

same assay, conditions: human, 48 h, 10 µM, compound concentration 10 uM

| SMILES | Population Apoptotic (%) | Population Fragmented Nuclei (%) | Population Healthy Nuclei (%) | Population Hoechst High Intensity Objects (%) | Population Membrane Permeable-Phenotype (%) | Population Mitochondria Different-Phenotype (%) | Population Normal (%) | Population Pyknosed Nuclei (%) | Population Tubulin-Different-Phenotype (%) | Population Mitotic Cells (%) |
| --- | --- | --- | --- | --- | --- | --- | --- | --- | --- | --- |
| COC[C@@H](c1ccc(C(F)(F)F)cc1)N1CCN(C2(C)CCN(C(=O)c3c(C)ncnc3C)CC2)C[C@@H]1C.O=C(O)/C=C\C(=O)O [VICRIVIROC MALEATE] | 80% and 93% | 19% and 18% | 70% and 68% | 2% and 5% | 3% | 2% and 6% | 97% and 94% | 9% and 12% | 1% and 6% | – |
| O=C(NCCNCC(O)COc1ccc(O)cc1)N1CCOCC1.O=C(NCCNCC(O)COc1ccc(O)cc1)N1CCOCC1.O=C(O)/C=C/C(=O)O (stereo not given) [XAMOTEROL FUMARATE] | 89% and 94% | 18% and 17% | 68% and 73% | 1% and 2% | 2% and 4% | 1% and 4% | 98% and 97% | 12% and 9% | 2% and 6% | 10% and 5% |

same assay, conditions: human, 48 h, 10 µM, compound concentration 10 uM

| SMILES | Total Cell Count |
| --- | --- |
| O=C(NCCNCC(O)COc1ccc(O)cc1)N1CCOCC1.O=C(NCCNCC(O)COc1ccc(O)cc1)N1CCOCC1.O=C(O)/C=C/C(=O)O (stereo not given) [XAMOTEROL FUMARATE] | 392 and 206 |
